Columns and labels:
Enterovirus A71 [1] = test: Antiviral activity against human enterovirus 71 infected in african green monkey vero cells; format: functional, organism-based; conditions: Enterovirus A
[2] = Cytotoxicity against african green monkey Vero E6 cells by MTS assay; format: toxicity, cell-based, Vero C1008; conditions: chlorocebus sabaeus
Method in brief: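 Cytotoxicity is measured on treated, uninfected Vero E6 cells in parallel with the antiviral assays, using a standard MTS assay. CC50 is the concentration causing a 50% adverse effect on host cells.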

Enterovirus A71 [3] = test: Antiviral activity against human Enterovirus 71 BrCr infected in human RD cells assessed as reduction of virus induced cytopathic effect incubated for 3 days by MTS assay; format: functional, organism-based; conditions: Enterovirus A, 72 h
Method in brief: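 Confluent RD cells (EMEM, 10% heat-inactivated FBS) are infected with ~100 CCID50 of EV71 BrCr and treated with a compound dilution series. After 3 days at 37 °C, 5% CO2, residual viability is measured by MTS. EC50 is the concentration giving 50% antiviral effect, from at least 2–3 independent experiments.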

Zika virus = test: Antiviral activity against ZIKV MR766 infected in african green monkey Vero E6 cells assessed as decline in virus induced cytopathogenicity measured after 5 days by MTS based microscopic analysis; format: functional, organism-based; conditions: MR766, Vero C1008, 120 h
Method in brief: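 Vero E6 cells (10^4/well) are seeded in MEM with 2% FCS and left to adhere overnight. Cells are then infected with ZIKV MR766 (passaged in C6/36 cells) and given 2-fold serial compound dilutions. After 5 days, CPE is scored by MTS and by microscopy of fixed, stained cells. EC50 is the 50% antiviral effect.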

[4] = Cytotoxicity against human RD cells by MTS assay; format: toxicity, cell-based
Method in brief: (§1)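 Treated, uninfected RD or HeLa cells are run alongside the matching enterovirus CPE assays, with viability read by MTS. CC50 is the concentration giving a 50% adverse effect on host cells.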

SARS-CoV-2 = test: Antiviral activity against SARS-CoV-2 BetaCoV/Belgium/GHB-03021/2020 infected in african green monkey Vero cells assessed as decline in virus induced cytopathogenicity measured after 4 days by argon laser scanning microscopic analysis; format: functional, organism-based; conditions: Severe acute respiratory syndrome coronavirus 2, BetaCoV/Belgium/GHB-03021/2020, Vero, 96 h
[5] = Selectivity index, ratio of CC50 for human RD cells to EC50 for antiviral activity against human Enterovirus 71; format: toxicity; conditions: read-out: Ratio CC50/EC50
Method in brief: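 SI is calculated as CC50 on uninfected RD cells divided by EC50 in the 3-day EV71 BrCr CPE-reduction MTS assay.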

rhinovirus B14 = test: Antiviral activity against Human rhinovirus 14 infected in human HeLa cells assessed as reduction of virus induced cytopathic effect incubated for 3 days by MTS assay; format: functional, organism-based; conditions: Rhinovirus B, 72 h
Method in brief: (§2)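 Same setup as the EV71 assay: confluent monolayers (Vero A for CVB3; HeLa for CVA21, EV68, HRV-A02, HRV-B14) are infected with virus and treated with a compound dilution series. Incubation is 3 days at 37 °C, 5% CO2, and residual viability is read by MTS. EC50 is the 50% effective concentration, mean of at least 2 independent experiments.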

[6] = Cytotoxicity against african green monkey Vero cells by MTS assay; format: toxicity, cell-based; conditions: chlorocebus sabaeus
[7] = Cytotoxicity against human HeLa cells by MTS assay; format: toxicity, cell-based; method in brief: as §1
Coxsackievirus B3 = test: Antiviral activity against Coxsackievirus B3 infected in african green monkey Vero cells assessed as reduction of virus induced cytopathic effect incubated for 3 days by MTS assay; format: functional, organism-based; conditions: Enterovirus B, 72 h; method in brief: as §2
rhinovirus A2 = test: Antiviral activity against Human rhinovirus 2 infected in human HeLa cells assessed as reduction of virus induced cytopathic effect incubated for 3 days by MTS assay; format: functional, organism-based; conditions: Rhinovirus A, 72 h; method in brief: as §2
Coxsackievirus A21 = test: Antiviral activity against Coxsackievirus 21 infected in human HeLa cells assessed as reduction of virus induced cytopathic effect incubated for 3 days by MTS assay; format: functional, organism-based; conditions: Enterovirus C, 72 h
Method in brief: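 HeLa cells infected with coxsackievirus A21 (~100 CCID50) and treated with a compound dilution series, as in the EV71 set-up. Incubation was 3 days at 37 °C, 5% CO2, with residual viability quantified by MTS. EC50 is the concentration giving 50% antiviral effect. Values are means of ≥2 independent experiments.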

enterovirus D68 = test: Antiviral activity against Human enterovirus 68 infected in human HeLa cells assessed as reduction of virus induced cytopathic effect incubated for 3 days by MTS assay; format: functional, organism-based; conditions: Enterovirus D, 72 h; method in brief: as §2
METTL3/METTL14 = METTL3/METTL14 (Homo sapiens, UniProt Q86U44); test: Inhibition of human recombinant full length METTL3/human N-terminal FLAG-tagged METTL14 expressed in SF9 cells assessed as methyltransferase residual activity using ssRNA 5'-rUrArC rArCrU rCrGrA rUrCrU rGrGrA rCrUrA rArArG rCrUrG rCrUrC -3' as substrate incubated for 20 mins followed by H-SAM addition measured after 2 hrs by radio isotope reaction system analysis
Chain of METTL3/METTL14 (Q86U44 whole entry): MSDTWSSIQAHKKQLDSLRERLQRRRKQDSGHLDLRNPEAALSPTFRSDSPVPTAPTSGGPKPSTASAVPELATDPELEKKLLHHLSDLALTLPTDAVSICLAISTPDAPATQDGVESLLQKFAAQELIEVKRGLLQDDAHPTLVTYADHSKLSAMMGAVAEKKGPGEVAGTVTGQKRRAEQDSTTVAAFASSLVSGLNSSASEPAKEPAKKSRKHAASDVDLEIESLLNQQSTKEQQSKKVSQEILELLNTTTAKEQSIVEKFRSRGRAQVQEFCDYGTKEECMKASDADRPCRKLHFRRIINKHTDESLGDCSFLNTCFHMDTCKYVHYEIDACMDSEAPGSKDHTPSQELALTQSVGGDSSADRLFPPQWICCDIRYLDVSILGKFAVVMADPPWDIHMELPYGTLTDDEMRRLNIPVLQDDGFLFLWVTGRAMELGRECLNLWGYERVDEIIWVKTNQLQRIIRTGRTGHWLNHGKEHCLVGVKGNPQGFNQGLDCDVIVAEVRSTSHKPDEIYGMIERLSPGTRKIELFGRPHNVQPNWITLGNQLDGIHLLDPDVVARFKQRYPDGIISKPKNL
Chain of METTL3/METTL14 (Q9HCE5 whole entry, further chain): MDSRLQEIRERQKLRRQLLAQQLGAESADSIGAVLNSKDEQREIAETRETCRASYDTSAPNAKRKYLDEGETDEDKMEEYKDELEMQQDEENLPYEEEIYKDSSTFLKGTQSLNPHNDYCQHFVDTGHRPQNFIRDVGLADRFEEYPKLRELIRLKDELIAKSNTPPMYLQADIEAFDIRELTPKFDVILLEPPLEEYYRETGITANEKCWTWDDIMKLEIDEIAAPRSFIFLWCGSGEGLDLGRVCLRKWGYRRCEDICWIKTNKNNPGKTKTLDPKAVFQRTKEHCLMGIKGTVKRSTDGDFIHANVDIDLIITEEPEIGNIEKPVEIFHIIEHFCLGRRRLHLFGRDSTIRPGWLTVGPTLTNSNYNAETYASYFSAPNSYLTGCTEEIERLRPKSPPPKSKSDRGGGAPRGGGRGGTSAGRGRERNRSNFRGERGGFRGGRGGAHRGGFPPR
Method in brief: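 Compound is pre-incubated for 20 min at room temperature, then 1 μM [3H-methyl]SAM is added for 2 h at room temperature. Activity is reported as % remaining, screened at 100 μM, with IC50 from curve fits.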

Row | Structure (SMILES) | EC50 (Enterovirus A71 [1]) [µM] | CC50 [2] [µM] | EC50 (Enterovirus A71 [3]) [µM] | EC50 (Zika virus) [µM] | CC50 [4] [µM] | EC50 (SARS-CoV-2) [µM] | selectivity ratio [5] | EC50 (rhinovirus B14) [µM] | CC50 [6] [µM] | CC50 [7] [µM] | EC50 (Coxsackievirus B3) [µM] | EC50 (rhinovirus A2) [µM] | EC50 (Coxsackievirus A21) [µM] | EC50 (enterovirus D68) [µM] | IC50 (METTL3/METTL14) [µM]
1 | C#C[C@@]1(O)[C@H](O)[C@@H](CO)O[C@H]1n1ccc2c(N)ncnc21 | 0.625 |  |  |  |  |  |  |  |  |  |  |  |  |  | 
2 | OC[C@H]1O[C@@H](n2cnc3c(N4CCc5ccccc54)ncnc32)[C@H](O)[C@@H]1O |  | > 100 | > 100 | > 100 | > 100 | > 100 |  |  |  |  |  |  |  |  | 
3 | OC[C@H]1O[C@@H](n2cnc3c(NCc4cccc(Cl)c4)ncnc32)[C@H](O)[C@@H]1O |  | > 100 | 0.106 | > 100 | 42.7 | > 100 | 403 |  |  |  |  |  |  |  | 
4 | CCOC(=O)/C=C/[C@H](C[C@@H]1CCNC1=O)NC(=O)[C@@H](CC(=O)[C@@H](NC(=O)c1cc(C)on1)C(C)C)Cc1ccc(F)cc1 |  |  |  |  | > 1 |  | > 111 |  |  |  |  |  |  |  | 
5 | OC[C@H]1O[C@@H](n2cnc3c(NCc4ccc(Cl)cc4)ncnc32)[C@H](O)[C@@H]1O |  | > 100 | 0.236 | > 100 | > 100 | > 100 | > 424 |  |  |  |  |  |  |  | 
6 | OC[C@H]1O[C@@H](n2cnc3c(NCc4ccccc4Cl)ncnc32)[C@H](O)[C@@H]1O |  | > 100 | 0.117 | > 100 | 28.2 | > 100 | 241 |  |  |  |  |  |  |  | 
7 | Cc1cccc(CNc2ncnc3c2ncn3[C@@H]2O[C@H](CO)[C@@H](O)[C@H]2O)c1 |  | > 100 | 0.094 | > 100 | > 100 | > 100 | > 1060 | > 100 | > 100 | > 100 | > 100 | > 100 | 36.4 | 8.9 | 
8 | C[C@H](NP(=O)(OC[C@H]1O[C@@H](n2cnc3c(NCc4cccc(C(F)(F)F)c4)ncnc32)[C@H](O)[C@@H]1O)Oc1ccccc1)C(=O)OCc1ccccc1 (stereo not given in full) |  |  | 0.017 |  | 9.18 | > 100 | 542 |  |  |  |  |  |  |  | 
9 | CSC[C@H]1O[C@@H](n2cnc3c(N4CCc5ccccc54)ncnc32)[C@H](O)[C@@H]1O |  | > 100 | 19 | > 100 | 64.9 | > 100 | 3.4 |  |  |  |  |  |  |  | 
10 | COC(=O)[C@H](CCSC[C@H]1O[C@@H](n2cnc3c(NCc4cccc(Cl)c4)ncnc32)[C@H](O)[C@@H]1O)NC(=O)C(F)(F)F |  | > 100 | 4.5 | > 100 | > 100 | > 100 | > 16.9 | > 100 | > 100 | > 100 | > 100 | > 100 | 54.6 | > 100 | 
11 | CC(Nc1ncnc2c1ncn2[C@@H]1O[C@H](CO)[C@@H](O)[C@H]1O)c1cccc(Cl)c1 (stereo not given in full) |  | > 100 | 1.07 | > 100 | > 100 | > 100 | > 93.5 | > 100 | > 100 | > 100 | > 100 | > 100 | > 100 | > 100 | 
12 | CC(Nc1ncnc2c1ncn2[C@@H]1O[C@H](CO)[C@@H](O)[C@H]1O)c1ccccc1Cl (stereo not given in full) |  | > 100 | > 100 | > 100 | > 100 | > 100 |  |  |  |  |  |  |  |  | 
13 | CSC[C@H]1O[C@@H](n2cnc3c(NC(C)c4ccccc4Cl)ncnc32)[C@H](O)[C@@H]1O (stereo not given in full) |  | > 100 | > 100 | > 100 | > 100 | > 100 |  |  |  |  |  |  |  |  | 
14 | OC[C@H]1O[C@@H](n2ccc3c(NCc4cccc(C(F)(F)F)c4)ncnc32)[C@H](O)[C@@H]1O |  | > 100 | 0.101 | > 100 | > 100 | > 100 | > 1070 | > 100 | > 100 | > 100 | > 100 | > 100 | 19.9 | 91.2 | 129
15 | CSC[C@H]1O[C@@H](n2cnc3c(NCc4cccc(C)c4)ncnc32)[C@H](O)[C@@H]1O |  | > 100 | 0.898 | > 100 | > 75 | > 100 | > 83.5 | > 100 | > 50 | > 100 | > 100 | > 100 | > 100 | > 100 | 
16 | C[C@H](NP(=O)(OC[C@H]1O[C@@H](n2ccc3c(NCc4cccc(C(F)(F)F)c4)ncnc32)[C@H](O)[C@@H]1O)Oc1ccccc1)C(=O)OCc1ccccc1 (stereo not given in full) |  | > 100 | 0.6 |  | 42.5 | > 100 | 70.8 |  |  |  |  |  |  |  | 
17 | CSC[C@H]1O[C@@H](n2cnc3c(NCc4cccc(C(F)(F)F)c4)ncnc32)[C@H](O)[C@@H]1O |  | > 100 | > 20 | > 100 | > 100 | > 100 |  |  |  |  |  |  |  |  | 
18 | CSC[C@H]1O[C@@H](n2cnc3c(NCc4ccccc4Cl)ncnc32)[C@H](O)[C@@H]1O |  | > 100 | 2.61 | > 100 | > 100 | > 100 | > 38.3 |  |  |  |  |  |  |  | 
19 | CSC[C@H]1O[C@@H](n2cnc3c(NCc4ccc(Cl)cc4)ncnc32)[C@H](O)[C@@H]1O |  | > 100 | 8.05 | > 100 | > 100 | > 100 | > 12.1 |  |  |  |  |  |  |  | 
20 | OC[C@H]1O[C@@H](n2ccc3c(NCc4cccc(Cl)c4)ncnc32)[C@H](O)[C@@H]1O |  | > 100 | 0.065 | > 100 | > 20 | > 100 | > 301 |  |  |  |  |  |  |  | 58.8
21 | CSC[C@H]1O[C@@H](n2ccc3c(NCc4cccc(Cl)c4)ncnc32)[C@H](O)[C@@H]1O |  | > 100 | > 75 | > 100 | > 100 | > 100 |  |  |  |  |  |  |  |  | 
22 | CSC[C@H]1O[C@@H](n2cnc3c(NCc4cccc(S(F)(F)(F)(F)F)c4)ncnc32)[C@H](O)[C@@H]1O |  | 46.4 | 1.85 | > 100 | 23.5 | > 100 | 12.7 |  |  |  |  |  |  |  | 
23 | CSC[C@H]1O[C@@H](n2cnc3c(NCc4cccc(Cl)c4)ncnc32)[C@H](O)[C@@H]1O |  | > 100 | 0.53 | > 100 | > 20 | > 100 | > 37.7 |  |  |  |  |  |  |  | 184
24 | OC[C@H]1O[C@@H](n2cnc3c(NCc4cccc(S(F)(F)(F)(F)F)c4)ncnc32)[C@H](O)[C@@H]1O |  | > 100 | 0.102 | > 100 | > 100 | > 100 | > 1280 | > 100 | > 100 | 88.7 | > 100 | > 100 | 31.7 | > 100 | 
25 | CSC[C@H]1O[C@@H](n2cnc3c(NC(C)c4cccc(Cl)c4)ncnc32)[C@H](O)[C@@H]1O (stereo not given in full) |  | 50.8 | 4.21 | > 100 | 44.3 | > 100 | 10.5 |  |  |  |  |  |  |  | 
26 | C[C@@]1(O)[C@H](O)[C@@H](CO)O[C@H]1n1ccc2c(N)ncnc21 [BETA-2'-C-METHYL-7-DEAZA-ADENOSINE] |  | > 300 |  | 20 |  |  |  |  |  |  |  |  |  |  | 
